# Experiments:
# Mus musculus [1] = assay: Change in weight by day 5, obtained by subtracting treated groups of animals minus control groups of animals at dose 50 mg/kg in exp4.; format: functional
# Outline: (§1)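 Mice were inoculated ip with 10^6 P388 leukemia cells on day 0 and weighed 19–22 g that day. Compound was given ip once daily on days 1–5, within about 5 min of preparing the solution or suspension, to groups of six (occasionally five). Thirty inoculated untreated mice served as controls. The value is the average weight change of treated mice minus that of controls on day 5.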
# [2] = Ratio of number of 60-day survivors to the total treated mice at dose 50 mg/kg in exp8; 2/6; format: functional
# Mus musculus [3] = assay: Median survival time of the untreated control groups, in which there are no 30-day survivors at dose 33 mg/kg in exp3; format: functional
# Mus musculus [4] = assay: Mortality by day 5 expressed as number of mice died to the total treated at dose 50 mg/kg in exp8; 0/6; format: ADME, organism-based; parameters: dose 50 mg/kg; settings: in vivo
# Mus musculus [5] = assay: Change in weight by day 5, obtained by subtracting treated groups of animals minus control groups of animals at dose 50 mg/kg in exp8; format: functional; outline: as §1
# Mus musculus [6] = assay: Mortality by day 5 expressed as number of mice died to the total treated at dose 50 mg/kg in exp5; 0/6; format: ADME, organism-based; parameters: dose 50 mg/kg; settings: in vivo
# Mus musculus [7] = assay: Median survival time of the treated control groups, in which there are no 30-day survivors at dose 50 mg/kg in exp8; format: functional
# Mus musculus [8] = assay: Median survival time of the untreated control groups, in which there are no 30-day survivors at dose 50 mg/kg in exp4; format: functional
# Mus musculus [9] = assay: Change in weight by day 5, obtained by subtracting treated groups of animals minus control groups of animals at dose 22 mg/kg in exp7; format: functional; outline: as §1
# Mus musculus [10] = assay: Median survival time of the untreated control groups, in which there are no 30-day survivors at dose 22 mg/kg in exp7; format: functional
# [11] = Ratio of median survival times for non-survivors at dose 22 mg/kg in exp3; format: functional
# Outline: (§2)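 Mice were inoculated ip with 10^6 P388 leukemia cells on day 0. Groups of six (occasionally five) were dosed ip qd on days 1–5 with fresh suspensions; 30 mice served as untreated controls. Deaths were recorded daily up to day 60. T/C% compares the median survival of treated non-survivors (<60 days) with the control median. Medians used grouped data when there were no 30-day survivors, otherwise ungrouped data. t = toxic.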
# Mus musculus [12] = assay: Mortality by day 5 expressed as number of mice died to the total treated at dose 50 mg/kg in exp1; 0/5; format: ADME, organism-based; parameters: dose 50 mg/kg; settings: in vivo
# Mus musculus [13] = assay: Mortality by day 5 expressed as number of mice died to the total treated at dose 50 mg/kg in exp6; 0/6; format: ADME, organism-based; parameters: dose 50 mg/kg; settings: in vivo
# Mus musculus [14] = assay: Median survival time of the treated control groups, in which there are no 30-day survivors at dose 33 mg/kg in exp2; format: functional
# Mus musculus [15] = assay: Mortality by day 5 expressed as number of mice died to the total treated at dose 33 mg/kg in exp2; 0/5; format: ADME, organism-based; parameters: dose 33 mg/kg; settings: in vivo
# Mus musculus [16] = assay: Change in weight by day 5, obtained by subtracting treated groups of animals minus control groups of animals at dose 200 mg/kg in exp1.; format: functional; outline: as §1
# Mus musculus [17] = assay: Median survival time of the untreated control groups, in which there are no 30-day survivors at dose 33 mg/kg in exp2; format: functional
# Mus musculus [18] = assay: Median survival time of the treated control groups, in which there are no 30-day survivors at dose 22 mg/kg in exp6; format: functional
# [19] = Ratio of median survival times for non-survivors at dose 150 mg/kg in exp2; t= toxic; format: ADME, organism-based; parameters: dose 150 mg/kg; settings: in vivo; outline: as §2
# [20] = Ratio of median survival times for non-survivors at dose 50 mg/kg in exp5; format: functional
# Mus musculus [21] = assay: Mortality by day 5 expressed as number of mice died to the total treated at dose 33 mg/kg in exp3; 0/5; format: ADME, organism-based; parameters: dose 33 mg/kg; settings: in vivo
# Mus musculus [22] = assay: Change in weight by day 5, obtained by subtracting treated groups of animals minus control groups of animals at dose 33 mg/kg in exp5; format: functional; outline: as §1
# Mus musculus [23] = assay: Change in weight by day 5, obtained by subtracting treated groups of animals minus control groups of animals at dose 33 mg/kg in exp7; format: functional; outline: as §1
# [24] = Ratio of median survival times for non-survivors at dose 50 mg/kg in exp6; format: functional
# [25] = Ratio of median survival times for non-survivors at dose 33 mg/kg in exp6; format: functional
# Mus musculus [26] = assay: Mortality by day 5 expressed as number of mice died to the total treated at dose 33 mg/kg in exp4; 0/6; format: ADME, organism-based; parameters: dose 33 mg/kg; settings: in vivo
# Mus musculus [27] = assay: Mortality by day 5 expressed as number of mice died to the total treated at dose 100 mg/kg in exp8*-Mortality was 3/6 by day 6; 2/6; format: ADME, organism-based; parameters: dose 100 mg/kg; settings: in vivo
# [28] = Ratio of median survival times for non-survivors at dose 22 mg/kg in exp5; format: functional
# Mus musculus [29] = assay: Median survival time of the treated control groups, in which there are no 30-day survivors at dose 33 mg/kg in exp7; format: functional
# Mus musculus [30] = assay: Median survival time of the treated control groups, in which there are no 30-day survivors at dose 50 mg/kg in exp2; format: functional
# Mus musculus [31] = assay: Median survival time of the untreated control groups, in which there are no 30-day survivors at dose 50 mg/kg in exp1; format: functional
# [32] = Ratio of number of 60-day survivors to the total treated mice at dose 50 mg/kg in exp2; 0/5; format: functional
# Mus musculus [33] = assay: Mortality by day 5 expressed as number of mice died to the total treated at dose 150 mg/kg in exp2; 5/5; format: ADME, organism-based; parameters: dose 150 mg/kg; settings: in vivo
# Mus musculus [34] = assay: Mortality by day 5 expressed as number of mice died to the total treated at dose 200 mg/kg in exp8; 6/6; format: ADME, organism-based; parameters: dose 200 mg/kg; settings: in vivo
# Mus musculus [35] = assay: Median survival time of the untreated control groups, in which there are no 30-day survivors at dose 22 mg/kg in exp3; format: functional
# Mus musculus [36] = assay: Mortality by day 5 expressed as number of mice died to the total treated at dose 75 mg/kg in exp2; 0/5; format: ADME, organism-based; parameters: dose 75 mg/kg; settings: in vivo
# Mus musculus [37] = assay: Median survival time of the untreated control groups, in which there are no 30-day survivors at dose 22 mg/kg in exp5; format: functional
# Mus musculus [38] = assay: Mortality by day 5 expressed as number of mice died to the total treated at dose 22 mg/kg in exp6; 0/6; format: ADME, organism-based; parameters: dose 22 mg/kg; settings: in vivo
# [39] = Ratio of median survival times for non-survivors at dose 22 mg/kg in exp4
# [40] = Ratio of median survival times for non-survivors at dose 100 mg/kg in exp2; format: functional; outline: as §2
# Mus musculus [41] = assay: Change in weight by day 5, obtained by subtracting treated groups of animals minus control groups of animals at dose 100 mg/kg in exp8; format: functional; outline: as §1
# Mus musculus [42] = assay: Median survival time of the treated control groups, in which there are no 30-day survivors at dose 22 mg/kg in exp5; format: functional
# Mus musculus [43] = assay: Median survival time of the treated control groups, in which there are no 30-day survivors at dose 15 mg/kg in exp3; format: functional
# [44] = Ratio of median survival times for non-survivors at dose 33 mg/kg in exp3; format: functional
# [45] = Ratio of number of 60-day survivors to the total treated mice at dose 50 mg/kg in exp4; 6/6; format: functional
structure (smiles),measurement,setting,value
CS(=O)(=O)CS(=O)(=O)OCCCl,Change in weight,Mus musculus [1],-3
same,Ratio,[2],2
same,Median survival time,Mus musculus [3],11.1
same,Mortality,Mus musculus [4],0
same,Change in weight,Mus musculus [5],-1.6
same,Mortality,Mus musculus [6],0
same,Median survival time,Mus musculus [7],30
same,Median survival time,Mus musculus [8],10.5
same,Change in weight,Mus musculus [9],-2.2
same,Median survival time,Mus musculus [10],10.7
same,Ratio,[11],166
same,Mortality,Mus musculus [12],0
same,Mortality,Mus musculus [13],0
same,Median survival time,Mus musculus [14],23.5
same,Mortality,Mus musculus [15],0
same,T-C,Mus musculus [16],-5 g
same,Median survival time,Mus musculus [17],11.2
same,Median survival time,Mus musculus [18],20.8
same,Ratio,[19],Toxic
same,Ratio,[20],225
same,Mortality,Mus musculus [21],0
same,Change in weight,Mus musculus [22],-1.5
same,Change in weight,Mus musculus [23],-2.4
same,Ratio,[24],335
same,Ratio,[25],179
same,Mortality,Mus musculus [26],0
same,Mortality,Mus musculus [27],2
same,Ratio,[28],161
same,Median survival time,Mus musculus [29],22.3
same,Median survival time,Mus musculus [30],27
same,Median survival time,Mus musculus [31],11.2
same,Ratio,[32],0
same,Mortality,Mus musculus [33],5
same,Mortality,Mus musculus [34],6
same,Median survival time,Mus musculus [35],11.1
same,Mortality,Mus musculus [36],0
same,Median survival time,Mus musculus [37],12
same,Mortality,Mus musculus [38],0
same,Ratio,[39],180
same,Ratio,[40],200
same,Change in weight,Mus musculus [41],-6
same,Median survival time,Mus musculus [42],19.4
same,Median survival time,Mus musculus [43],16
same,Ratio,[44],198
same,Ratio,[45],6
